Activity calls are given as the source filed them. The calls are words filed in the database; no cut-off is given here.
Experiments:
CHLA-266 [1] = assay: Induction of cell cycle arrest in human CHLA-266 cells assessed as accumulation of cells at G1 phase incubated for 72 hrs by flow cytometry analysis; assay type: functional, cell-based; details: dose 5-20 µM
In short: (§1)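 72 h DAPI flow-cytometry cell-cycle assay. Chla266 in IMDM/20% FBS seeded at 30,000 cells/mL; G401 in DMEM/10% FBS at 10,000 cells/mL; 1 mL/well, 37 °C, 5% CO2. Next day the medium was replaced with inhibitor at final 0, 5, 10 or 20 µM. Cells were harvested, PBS-washed, and the G1 percentage was read. n ≥ 3, mean ± SD, one-way ANOVA vs control.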

CHLA-266 [2] = assay: Induction of cell cycle arrest in human CHLA-266 cells assessed as accumulation of cells at G1 phase at 20 uM incubated for 72 hrs by flow cytometry analysis (reference value: 74.2+/-3.6%); assay type: functional
In short: (§2)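 Cell cycle. Seeding and 72 h treatment as for the apoptosis assay, with I-BRD9 or BI-9564 at 0, 5, 10 or 20 µM final. A 100 µL cell suspension was stained with DAPI and read by flow cytometry. Percentage of cells in G1, n ≥3, mean ± SD, one-way ANOVA versus control.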

BT-12 [3] = assay: Synergistic cytotoxicity against human BT-12 cells assessed as combination index incubated for 72 hrs in presence of doxorubicin by MTT-based Chou-Talalay method; assay type: functional
In short: (§3)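 MTT combination assay. BT12 in IMDM/20% FBS at 5000 cells/well; G401 in DMEM/10% FBS. Drugs added 24 h after seeding, with I-BRD9 and cytostatic at a fixed 10:1 ratio (final ranges 0.001–100 µM and 0.0001–10 µM). After 72 h: MTT for 3 h, dissolved in isopropanol/0.04 N HCl, read at 570/630 nm. Technical triplicates, ≥3 independent runs; combination index by Chou–Talalay median-effect analysis.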

BT-12 [4] = assay: Induction of apoptosis in human BT-12 cells assessed as necrotic cells incubated for 72 hrs by flow cytometry analysis; assay type: functional, cell-based; details: dose 5-20 µM
In short: (§4)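 Annexin V/PI flow assay. G401 at 10,000 cells/mL and BT12 or Chla266 at 30,000 cells/mL were seeded in 12-well plates. Next day medium was replaced with medium holding I-BRD9 or BI-9564 at 0, 5, 10 or 20 µM final for 72 h. Cells were washed in PBS, stained with FITC-Annexin V and propidium iodide for 15 min in the dark at room temperature, then read by flow cytometry. Percentage of dead cells, n ≥3, mean ± SD, one-way ANOVA versus control.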

CHLA-266 [5] = assay: Induction of apoptosis in human CHLA-266 cells assessed as necrotic cells incubated for 72 hrs by flow cytometry analysis; assay type: functional, cell-based; details: dose 5-20 µM; in short: as §4
G-401 [6] = assay: Induction of cell cycle arrest in human G-401 cells assessed as accumulation of cells at G1 phase at 20 uM incubated for 72 hrs by flow cytometry analysis (reference value: 51.7+/-2%); assay type: functional; in short: as §1
G-401 [7] = assay: Induction of apoptosis in human G-401 cells assessed as necrotic cells at 5 uM incubated for 72 hrs by flow cytometry analysis (Rvb= 5.7+/-1.9 %); assay type: functional; in short: as §4
CHLA-266 [8] = assay: Induction of apoptosis in human CHLA-266 cells assessed as necrotic cells at 5 uM incubated for 72 hrs by flow cytometry analysis (Rvb= 5.0+/-0.3 %)
G-401 [9] = assay: Induction of apoptosis in human G-401 cells assessed as necrotic cells incubated for 72 hrs by flow cytometry analysis; assay type: functional, cell-based; details: dose 5-20 µM; in short: as §4
[10] = Anti-proliferative activity against human KD cells assessed as cell viability incubated for 144 hrs by MTT assay; assay type: functional, cell-based
In short: (§5)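 MTT proliferation assay. Cells were seeded at 3000 (BT16, KD, G401) or 5000 (BT12, Chla266) cells per well and drug was added after 24 h, final 0.001–100 µM. Read at 72 or 144 h; 144 h wells got fresh medium and drug on day 3. MTT for 3 h, formazan dissolved in isopropanol/0.04 N HCl, absorbance at 570/630 nm. Technical triplicates, ≥3 independent runs, IC50 derived.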

BT-12 [11] = assay: Anti-proliferative activity against human BT-12 cells assessed as inhibition cell growth incubated for 72 hrs in presence of doxorubicin by MTT-based Chou-Talalay method; assay type: functional; details: BT-12, 72 h
In short: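 Combination MTT assay. I-BRD9 and carboplatin, doxorubicin or vincristine were given together at a fixed 10:1 ratio, with cytostatics 0.0001–10 µM final, added 24 h after seeding. MTT read-out at 570/630 nm after 3 h formazan solubilisation. Combination index from the Chou–Talalay median-effect method: CI <1 synergism, CI >1 antagonism. n ≥3.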

G-401 [12] = assay: Synergistic cytotoxicity against human G-401 cells assessed as combination index incubated for 72 hrs in presence of vincristine by MTT-based Chou-Talalay method; assay type: functional; in short: as §3
G-401 [13] = assay: Synergistic cytotoxicity against human G-401 cells assessed as combination index incubated for 72 hrs in presence of doxorubicin by MTT-based Chou-Talalay method; assay type: functional; in short: as §3
BT-12 [14] = assay: Anti-proliferative activity against human BT-12 cells assessed as cell viability incubated for 144 hrs by MTT assay; assay type: functional, cell-based; details: BT-12, 144 h; in short: as §5
CHLA-266 [15] = assay: Cytotoxicity against human CHLA-266 cells assessed as change in cell viability at 5 to 20 uM treated for 72 hrs; assay type: functional, cell-based; details: dose 5-20 µM; in short: as §4
BT-12 [16] = assay: Anti-proliferative activity against human BT-12 cells assessed as cell viability incubated for 72 hrs by MTT assay; assay type: functional, cell-based; details: BT-12, 72 h; in short: as §5
G-401 [17] = assay: Anti-proliferative activity against human G-401 cells assessed as cell viability incubated for 144 hrs by MTT assay; assay type: functional, cell-based; details: G-401, 144 h; in short: as §5
CHLA-266 [18] = assay: Induction of cell cycle arrest in human CHLA-266 cells assessed as accumulation of cells at G1 phase at 5 uM incubated for 72 hrs by flow cytometry analysis (reference value: 74.2+/-3.6%); assay type: functional; in short: as §2
[19] = Anti-proliferative activity against human KD cells assessed as cell viability incubated for 72 hrs by MTT assay; assay type: functional, cell-based; in short: as §5
G-401 [20] = assay: Anti-proliferative activity against human G-401 cells assessed as cell viability incubated for 72 hrs by MTT assay; assay type: functional, cell-based; details: G-401, 72 h; in short: as §5
G-401 [21] = assay: Induction of cell cycle arrest in human G-401 cells assessed as accumulation of cells at G1 phase incubated for 72 hrs by flow cytometry analysis; assay type: functional, cell-based; details: dose 5-20 µM; in short: as §1
G-401 [22] = assay: Induction of cell cycle arrest in human G-401 cells assessed as accumulation of cells at G1 phase at 5 uM incubated for 72 hrs by flow cytometry analysis (reference value: 46.7+/-1.9%); assay type: functional; in short: as §1
CHLA-266 [23] = assay: Induction of apoptosis in human CHLA-266 cells assessed as necrotic cells at 20 uM incubated for 72 hrs by flow cytometry analysis (Rvb= 5.0+/-0.3 %)
G-401 [24] = assay: Induction of cell cycle arrest in human G-401 cells assessed as accumulation of cells at G1 phase at 20 uM incubated for 72 hrs by flow cytometry analysis (reference value: 46.7+/-1.9 %); assay type: functional; in short: as §1
BT-12 [25] = assay: Induction of cell cycle arrest in human BT-12 cells assessed as accumulation of cells at G1 phase at 10 uM incubated for 72 hrs by flow cytometry analysis (reference value: 69+/-1.9%); assay type: functional; in short: as §2

For `CCn1cc(-c2cccc(C(F)(F)F)c2)c2sc(C(=N)NC3CCS(=O)(=O)CC3)cc2c1=O`, the Activity (CHLA-266 [1]) was “Dose-Dependent Effect”, the Activity (CHLA-266 [2]) was 89.3% and the CI (BT-12 [3]) was 0.42. The Activity (BT-12 [4]) was “Dose-Dependent Effect”, the Activity (CHLA-266 [5]) was “Dose-Dependent Effect” and the Activity (G-401 [6]) was 65.5%. For the same compound, the Activity (G-401 [7]) was 7.7%, the Activity (CHLA-266 [8]) was 7.7% and the Activity (G-401 [9]) was “Dose-Dependent Effect”. For the same compound, the IC50 [10] was 7.1 µM, the IC50 (BT-12 [11]) was 0.94 µM and the CI (G-401 [12]) was 9. The CI (G-401 [13]) was 1.2, the IC50 (BT-12 [14]) was 8.2 µM and the Activity (CHLA-266 [15]) was “Active”. For the same compound, the IC50 (BT-12 [16]) was 21.2 µM, the IC50 (G-401 [17]) was 6.1 µM and the Activity (CHLA-266 [18]) was 79.5%. For the same compound, the IC50 [19] was 8.1 µM, the IC50 (G-401 [20]) was 13.4 µM and the Activity (G-401 [21]) was “Dose-Dependent Effect”. It also gave an Activity (G-401 [22]) of 53%, an Activity (CHLA-266 [23]) of 25% and an Activity (G-401 [24]) of 78.1%. It also gave an Activity (BT-12 [25]) of 80.1%.

Reference: ChEMBL document CHEMBL5712078, “BRD9 Inhibition, Alone or in Combination with Cytostatic Compounds as a Therapeutic Approach in Rhabdoid Tumors” (Int J Mol Sci, 2017)
